H9c2 TAG inh: inhibitors of triacylglycerol accumulation, primary screen, cell-based, uHTS, fluorescence, H9c2; H9c2 cells, Nile Red lipid (TAG) fluorescence; cells loaded with 200 µM oleic acid; inhibition, % at 12.5 µM; 230,000 tested, 0.66% active;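 active = pattern-corrected inhibition of lipid staining of at least 50% with the nuclear-stain viability signal not falling by more than 50%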
CCR6 antag: CCR6 receptor antagonists, primary screen, cell-based, CHO-K1, luminescence, beta-arrestin, uHTS; C-C chemokine receptor type 6 (Homo sapiens), P51684; CHO-K1 CCR6 PathHunter beta-arrestin, CCL20-stimulated; inhibition, % at 20 µM; 340,000 tested, 0.49% active; AID 493098, 2011;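 active = compounds whose inhibition of the agonist-driven luminescence signal at 20 µM reaches about 50%, limit read from the data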;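 note: cells stimulated with CCL20 at 14 nM final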
CXCR6 block: CXCR6 receptor inhibitors, primary screen, cell-based, beta-arrestin, luminescence, CHO-K1 PathHunter, 1536-well; inhibition, % at 20 µM; 360,000 tested, 0.36% active; AID 602244, 2012; in the data active = inhibition above about 34%, passing the limit was not always enough;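 note: antagonist mode with CXCL16 agonist at 10 nM final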
APJ ag: agonists of human apelin receptor APJ, primary screen, CHO-K1 cells, PathHunter beta-arrestin, luminescence; 0% DMSO wells, 100% apelin; activation, % at 20 µM; 330,000 tested, 0.11% active;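 active = activation more than six SD over the plate average, tested at 20 µM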
Target sequence (P35414 whole entry, looked up): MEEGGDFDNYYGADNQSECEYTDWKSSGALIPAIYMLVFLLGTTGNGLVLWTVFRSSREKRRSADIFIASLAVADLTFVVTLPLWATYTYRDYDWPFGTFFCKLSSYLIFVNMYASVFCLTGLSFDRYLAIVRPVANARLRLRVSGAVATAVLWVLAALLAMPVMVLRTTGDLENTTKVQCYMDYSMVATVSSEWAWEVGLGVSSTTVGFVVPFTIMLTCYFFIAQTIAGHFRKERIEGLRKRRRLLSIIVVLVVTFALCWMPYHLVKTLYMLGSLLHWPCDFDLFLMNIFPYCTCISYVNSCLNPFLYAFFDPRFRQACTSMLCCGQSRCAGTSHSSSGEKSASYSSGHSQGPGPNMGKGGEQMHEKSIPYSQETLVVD
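Material: CHO-K1 APJ beta-arrestin complementation cell line; Input: cell density 1000 per well; Incubation: compound stimulation 90 min at 25 °C, detection 60 min; Signal: luminescence from split beta-galactosidase complementation, Galacton Star/Emerald II substrate; Controls: DMSO-only wells as negative, 10 nM Apelin-13 as positive control.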
APJ antagonist: antagonists of human apelin receptor APJ, primary screen, CHO-K1 cells, beta-arrestin complementation, luminescence; inhibition, % at 20 µM; 330,000 tested, 0.32% active;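 active = inhibition above about 40% at 20 µM, limit read from the data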;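 note: cells challenged with 10 nM apelin-13 agonist together with compound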
EBI2 antag: EBI2 receptor antagonists, beta-arrestin recruitment, primary screen, cell-based, luminescence, 7a,25-OHC stimulation, uHTS; 360,000 tested, 0.81% active; 7a,25-OHC stimulated; inhibition, % at 5 µM; in the data active = inhibition above about 38%;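 note: enzyme fragment complementation signal reports receptor beta-arrestin coupling in cells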
APJ ag conf: agonists of human apelin receptor APJ, confirmation, cell-based, single concentration, CHO-K1, beta-arrestin, luminescence | shares compounds with APJ ag | CHO-K1 APJ PathHunter beta-arrestin | activation, % at 20 µM | 310 tested, 10% active | AID 2764, 2010;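 active = activation above 40%, taking the highest of four retests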
Of the large screens only hits and unclear results are named; the others gave an inactive call (follow-up assays come after a bar, where shown). Sampled rows, rich in hits. Any-hit rate of the full collection: about 1.9%.

CC(=O)Nc1ccc(Nc2nc(-c3cc4ccccc4oc3=O)cs2)cc1	APJ ag 17 (no result: H9c2 TAG inh) | APJ ag conf inactive
O=C(CSc1nc(-c2ccc(F)cc2)cc(C(F)(F)F)n1)Nc1ccc2c(c1)OCO2	none (no result: H9c2 TAG inh)
C[C@H](CO)N1C[C@H](C)[C@@H](CN(C)S(=O)(=O)c2cn(C)cn2)Oc2c(NS(=O)(=O)c3cn(C)cn3)cccc2C1=O	none
Cc1ccc(S(=O)(=O)N2CCOCC2)cc1NC(=O)COc1ccccc1Cc1ccccc1	none
CCOC(=O)N1CCN(C(=O)c2ccc(Cn3c(=S)[nH]c4cc5c(cc4c3=O)OCO5)cc2)CC1	APJ ag 23 | APJ ag conf inactive
CCN(CC)C(=O)C1=C(C)N(Cc2ccc(C(C)(C)C)cc2)C(=O)C(CC(=O)NC2CC2)C1 (centres undefined)	none (no result: CCR6 antag, APJ ag, APJ antagonist)
CCOC(=O)C1=CN(Cc2cccc(F)c2)S(=O)(=O)N(CC)C1c1ccc(C(F)(F)F)cc1 (centres undefined)	none (no result: APJ ag, APJ antagonist)
Cc1ccc(C)c2[nH]c(=O)c(CCNC(=O)c3cc4ccccc4o3)cc12	APJ ag 12 | APJ ag conf inactive
Cc1cc(C)c2sc(N(CCCN(C)C)C(=O)c3ccc(S(=O)(=O)N4CCc5ccccc5C4)cc3)nc2c1	H9c2 TAG inh 54, APJ ag 66 (no result: CCR6 antag) | APJ ag conf 45
C=CCSc1nnc(NC(=O)CCNC(=O)c2ccccc2Cl)s1	none (no result: CCR6 antag, APJ ag, APJ antagonist)
CC1(C(=O)NS(=O)(=O)c2ccc3ccccc3c2)CCN1C(=O)Cc1ccc(Cl)cc1Cl (centres undefined)	none (no result: CCR6 antag, APJ ag, APJ antagonist)
COc1cccc2sc3ccc(NCCC4CCCN4C)cc3c(=O)c12 (centres undefined)	APJ ag 53 | APJ ag conf inactive
C=C1CCN([C@@H](CC(C)C)C(=O)O)S(=O)(=O)c2ccccc21	APJ ag 45 | APJ ag conf inactive
COC(=O)C1(Cc2cc(-c3cccnc3)no2)CCN(C(=O)OC(C)(C)C)CC1	APJ ag 36 | APJ ag conf inactive
COc1ccc(CCN2CC(C(=O)N(C)CCOc3ccccc3)CCC2=O)cc1 (centres undefined)	none (no result: H9c2 TAG inh)
COc1ccc(N2CCN(C(=O)c3cccc(NC(=O)c4ccco4)c3)CC2)cc1	none
O=C(c1cccc([N+](=O)[O-])c1)N1CCN(c2cccc(Cl)c2)CC1	none
Cc1ccc(-c2cc(C(=O)Nc3cc(C)on3)c3ccccc3n2)cc1	none
CC(=O)Nc1ccc(NC(=O)c2ccc(OCc3c(C)noc3C)cc2)cc1	none
CCCCNc1c(-c2ccc(OC)c(SC(C)CC)c2)nc2ccc(C)cn12 (centres undefined)	APJ ag 26 | APJ ag conf inactive
COc1ccccc1C(=O)COC(=O)C1(C)CC1(Cl)Cl (centres undefined)	none
COc1ccccc1N1CCN(C(=O)c2ccoc2C)CC1	none (no result: H9c2 TAG inh)
CC(=O)Nc1ccc(C=NNc2ccc([N+](=O)[O-])cc2S(=O)(=O)Nc2ccccc2C(=O)O)cc1	none
Cc1cc(Cl)ccc1OCc1nc(-c2ccc(O)cc2)n[nH]1	none
COc1ccc(-c2cc(-c3nc4ccccn4c3NCc3ccccc3)ccc2OC)cc1	APJ ag 23 | APJ ag conf inactive
N/C(=N\OS(=O)(=O)c1ccc2ccccc2c1)c1ccncc1	APJ ag 28 | APJ ag conf 68
Cc1cc(Cl)ccc1OCCCC(=O)N1CCCCC1	none
CCCCNc1c(-c2ccc(OC)c(SC3CCCCC3)c2)nc2ccc(C)cn12	APJ ag 18 | APJ ag conf inactive
CC(NC(=O)OCc1ccccc1)C(=O)NCC(=O)NC(Cc1ccc(OC(C)(C)C)cc1)C(=O)OC(C)(C)C (centres undefined)	APJ ag 19 (no result: H9c2 TAG inh) | APJ ag conf inactive
Cc1ccc(C2C(C#N)=C(N)Oc3nc(-c4ccccc4)[nH]c32)o1 (centres undefined)	APJ ag 30 | APJ ag conf inactive
Cc1ccc(S(=O)(=O)NCc2ccc(C(=O)N3CCN(c4ccc([N+](=O)[O-])cc4)CC3)cc2)cc1	APJ ag 19 (no result: H9c2 TAG inh) | APJ ag conf inactive
COc1ccc2sc(N(CCCN(C)C)C(=O)c3ccc(S(=O)(=O)N4CCc5ccccc5C4)cc3)nc2c1	APJ ag 50 | APJ ag conf inactive
C=C(C)COc1ccc(-c2[nH]ncc2-c2ccc(OC)c(OC)c2)c(O)c1	none
CCSc1ccc(/C(N)=N/OC(=O)c2cccs2)cn1	APJ ag 43 (no result: H9c2 TAG inh) | APJ ag conf inactive
COc1cccc(N2CCN(c3ncnc4c3[nH]c3ccccc34)CC2C)c1 (centres undefined)	APJ ag 19 (no result: H9c2 TAG inh, CCR6 antag, CXCR6 block, EBI2 antag) | APJ ag conf 41
N/C(=N\OC(=O)c1ccc(Br)cc1)c1ccncc1	APJ ag 12 | APJ ag conf inactive
CN(C)CCCN(C(=O)c1ccc(S(=O)(=O)N2CCc3ccccc3C2)cc1)c1nc2ccc(F)cc2s1	H9c2 TAG inh 57, APJ ag 47 | APJ ag conf inactive
Cc1cccc(NC(=S)NC(=O)CCc2ccccc2)c1	APJ ag 19 (no result: H9c2 TAG inh) | APJ ag conf inactive
COCCN(C(=S)Nc1ccc(C)cc1)C(C)c1ccco1 (centres undefined)	none
CCC(=NCCc1c(C)[nH]c2ccccc12)C1=C(O)CC(c2ccccc2)CC1=O (centres undefined)	none (no result: H9c2 TAG inh)
Cc1ccc(NC(=O)C/C(N)=N/OC(=O)Nc2ccc(C)c(Cl)c2)cc1	APJ ag 27 | APJ ag conf inactive
Cc1cc2ccccn2c1C(=O)c1nc(NCc2ccco2)ncc1Cl	APJ ag 40 (no result: H9c2 TAG inh) | APJ ag conf inactive
COc1ccc([C@H]2CC(=O)C=C(c3ccc(O)cc3)C2)cc1OC	none
CN1CCc2c(sc(/N=C/c3c[nH]c4ccccc34)c2C#N)C1	APJ ag 38 | APJ ag conf inactive
CCCCc1ccc(N/C(N)=N/c2nc(C)cc(C)n2)cc1	APJ ag 43 | APJ ag conf inactive
COc1ccccc1-c1cc(NC=O)c2ncc(-c3cccc(C(C)=O)c3)n2c1	none (no result: CCR6 antag, APJ ag, APJ antagonist)
COc1ccc([N+](=O)[O-])cc1C(=O)Nc1ccc(Cc2ccncc2)cc1	APJ ag 16 | APJ ag conf inactive
COc1ccc(NC(=O)/C(C#N)=C/c2ccc(Sc3nncn3C)c([N+](=O)[O-])c2)cc1	APJ ag 18 | APJ ag conf inactive
CCc1nnc(NC(=O)CSc2nc3cccnc3n2C2CCCCC2)s1	APJ ag 53 | APJ ag conf 62
COc1ccc(C(O)c2ncc(-c3ccccc3)[nH]2)c(OC)c1 (centres undefined)	none (no result: CCR6 antag, APJ ag, APJ antagonist)

Source: PubChem BioAssay
